Broadly, the IC50 is the concentration that inhibits the measured activity by half. By inhibition is commonly meant the drop in the measured response relative to a control, in per cent.

We go through 26 compounds from ChEMBL document CHEMBL3352772, “2-Pyridyl thiazoles as novel anti-Trypanosoma cruzi agents: structural design, synthesis and pharmacological evaluation” (Eur J Med Chem, 2014).

The test system of one experiment is HepG2. Briefly: Cytotoxicity against human HepG2 cells after 48 hrs by. The class given is cell-based. Conditions: HepG2, 48 h. The method, boiled down:
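HepG2 cells in supplemented Eagle's MEM, 3000 cells/well, plated onto predispensed compounds. Incubated 48 h at 37 °C, 80% humidity, 5% CO2. Viability read by CellTiter-Glo luminescence.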

Experiment [1] has as its system Trypanosoma cruzi. The experiment is described as follows: Antitrypanosomal activity against trypomastigote forms of Trypanosoma cruzi Y infected in LLC-MK2 cells assessed as reduction in viable parasites after 24 hrs by Neubauer chamber counting method. The format is functional, organism-based. Conditions: LLC-MK2, 24 h. The method, boiled down:
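Bloodstream trypomastigotes (Y strain) taken from supernatants of infected LLC-MK2 cells kept in RPMI-1640 with 10% FBS and gentamycin at 37 °C, 5% CO2. Plated at 4×10^5 cells/well with five concentrations of inhibitor in DMSO. Incubated 24 h at 37 °C, 5% CO2. Motile parasites counted in a Neubauer chamber. % inhibition taken against untreated cultures; IC50 from non-linear regression.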

Experiment [2] concerns the target Cruzipain (Trypanosoma cruzi) (UniProt P25779). The experiment is described as follows: Inhibition of recombinant Trypanosoma cruzi cruzain using Z-Phe-Argaminomethylcoumarin as fluorogenic substrate preincubated at 75 uM for 10 mins before substrate addition by fluorimetry. The method, boiled down: (§1)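 Recombinant cruzain at 0.5 nM in 0.1 M sodium acetate pH 5.5 with 5 mM DTT and 0.01% Triton X-100. Compound pre-incubated with enzyme 10 min at a single screening concentration. […] Fluorescence followed 5 min at ex 340/em 440 nm. Activity relative to DMSO control; at least two independent experiments in triplicate.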

The subject of experiment [3] is Trypanosoma cruzi. The experiment is described as follows: Trypanocidal activity against epimastigote forms of Trypanosoma cruzi Y assessed as reduction in viable parasites after 11 days by Neubauer chamber counting method. The class given is functional, organism-based. To be noted: 264 h. The method, boiled down:
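Y-strain epimastigotes grown at 26 °C in LIT medium with 10% FBS, hemin, R9 and gentamycin. Seeded at 10^6 cells/well and exposed in triplicate to 1.23, 3.70, 11.11, 33.33 and 100 µg/mL inhibitor in DMSO. Incubated 11 days at 26 °C. Viable parasites counted in a Neubauer chamber against untreated culture. IC50 from non-linear regression; experiment run in duplicate.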

In experiment [4] the target is Cruzipain (Trypanosoma cruzi) (UniProt P25779). The experiment is described as follows: Inhibition of recombinant Trypanosoma cruzi cruzain using Z-Phe-Argaminomethylcoumarin as fluorogenic substrate preincubated at 50 uM for 10 mins before substrate addition by fluorimetry. The method, boiled down: as §1
Experiment [5] has the same target. The experiment is described as follows: Inhibition of recombinant Trypanosoma cruzi cruzain using Z-Phe-Argaminomethylcoumarin as fluorogenic substrate preincubated at 100 uM for 10 mins before substrate addition by fluorimetry. The method, boiled down:
as §1

Another experiment deals with Cruzipain (Trypanosoma cruzi, UniProt P25779). The experiment is described as follows: Inhibition of recombinant Trypanosoma cruzi cruzain using Z-Phe-Argaminomethylcoumarin as fluorogenic substrate preincubated for 10 mins before substrate addition by fluorimetry. The method, boiled down:
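IC50 against recombinant cruzain (0.5 nM) in 0.1 M sodium acetate pH 5.5, 5 mM DTT, 0.01% Triton X-100. At least seven inhibitor concentrations, each pre-incubated 10 min with enzyme. Z-FR-AMC at 2.5 µM, fluorescence ex 340/em 440 nm followed 5 min. Two independent experiments in triplicate, normalized to DMSO control.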

Sequence of Cruzipain (Trypanosoma cruzi) (P25779 123-467 limits assumed): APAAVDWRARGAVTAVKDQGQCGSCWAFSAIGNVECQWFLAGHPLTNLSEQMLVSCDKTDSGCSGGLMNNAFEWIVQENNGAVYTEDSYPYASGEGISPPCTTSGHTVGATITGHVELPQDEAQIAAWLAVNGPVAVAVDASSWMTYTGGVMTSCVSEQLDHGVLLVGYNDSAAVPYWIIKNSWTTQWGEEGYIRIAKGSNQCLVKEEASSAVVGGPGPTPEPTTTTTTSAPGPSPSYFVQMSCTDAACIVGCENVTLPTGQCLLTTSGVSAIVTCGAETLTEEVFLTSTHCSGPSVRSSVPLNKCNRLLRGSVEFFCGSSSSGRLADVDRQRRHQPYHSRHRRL
Sequence of Cruzipain (P25779 whole entry): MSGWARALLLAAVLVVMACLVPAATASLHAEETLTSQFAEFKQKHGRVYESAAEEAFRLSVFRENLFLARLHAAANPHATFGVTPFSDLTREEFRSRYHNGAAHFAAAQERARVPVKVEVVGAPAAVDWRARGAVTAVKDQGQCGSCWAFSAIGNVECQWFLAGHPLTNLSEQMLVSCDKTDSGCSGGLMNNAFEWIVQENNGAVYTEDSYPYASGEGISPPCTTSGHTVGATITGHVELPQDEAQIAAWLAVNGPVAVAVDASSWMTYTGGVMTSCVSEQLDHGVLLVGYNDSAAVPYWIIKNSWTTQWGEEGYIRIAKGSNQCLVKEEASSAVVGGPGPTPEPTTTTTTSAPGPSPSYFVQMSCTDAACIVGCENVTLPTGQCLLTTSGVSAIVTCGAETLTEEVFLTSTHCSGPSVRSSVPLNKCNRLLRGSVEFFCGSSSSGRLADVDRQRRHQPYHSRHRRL

Regarding `C/C(=N\Nc1nc(-c2ccc([N+](=O)[O-])cc2)cs1)c1ccccn1`, the IC50 amounted to 100 µM in the experiment with HepG2, 36.7 µM in the experiment on Trypanosoma cruzi [1] and 5.2 µM in the experiment on Trypanosoma cruzi [3]. Also, the inhibition in experiment [2] worked out at 11%.
In the case of `Fc1ccc(-c2csc(N/N=C/c3ccccn3)n2)cc1`, the half-maximal inhibitory concentration (IC50) was found to be 18.2 µM in the experiment with HepG2, 72.7 µM with Trypanosoma cruzi [1] and 3.5 µM in the experiment on Trypanosoma cruzi [3]. The inhibition in experiment [4] worked out at 22%.
In the case of `C(=N\Nc1nc(-c2ccccc2)cs1)/c1ccccn1`, the half-maximal inhibitory concentration (IC50) came out at 100 µM in the experiment with HepG2, 5.4 µM in the experiment with Trypanosoma cruzi [1] and 8.3 µM in the experiment on Trypanosoma cruzi [3]. For the same compound, the inhibition in experiment [2] turned out to be 9%.
Turning to `Cc1sc(N/N=C/c2ccccn2)nc1-c1ccc(Br)cc1`, the 50% inhibitory concentration (IC50) in the experiment on HepG2 came to 100 µM; in the experiment with Trypanosoma cruzi [1], 2.6 µM; in the experiment with Trypanosoma cruzi [3] it was 18.3 µM. Moreover, in experiment [5], the inhibition amounted to 10%.
As for `Brc1ccc(-c2csc(N/N=C/c3ccccn3)n2)cc1`, the IC50 in the experiment on HepG2 is 100 µM; in the experiment with Trypanosoma cruzi [1], 2.2 µM; at Cruzipain it was 9.5 µM; with Trypanosoma cruzi [3] it was 2.2 µM. In addition, the inhibition in experiment [5] was determined as 86%.
`C/C(=N\Nc1nc(-c2ccccc2)cs1)c1ccccn1`: the IC50 is 91.2 µM with HepG2, 1.1 µM with Trypanosoma cruzi [1], 1.3 µM on Cruzipain and 2.7 µM in the experiment with Trypanosoma cruzi [3]. In addition, the inhibition in experiment [5] stood at 93%.
For `C/C(=N/Nc1nc(-c2ccc(Cl)cc2)cs1)c1ccccn1`, the half-maximal inhibitory concentration (IC50) in the experiment with HepG2 was determined as 100 µM; in the experiment on Trypanosoma cruzi [1], 2.1 µM; in the experiment on Trypanosoma cruzi [3], 2.5 µM. For the same compound, in experiment [5], the inhibition is -3%.
For `O=[N+]([O-])c1ccc(-c2csc(N/N=C/c3ccccn3)n2)cc1`, the IC50 with HepG2 stood at 100 µM; in the experiment on Trypanosoma cruzi [1], 153 µM; in the experiment with Trypanosoma cruzi [3], 4.4 µM. Besides, the inhibition in experiment [5] was found to be 12%.
As for `Clc1ccc(-c2csc(N/N=C/c3ccccn3)n2)cc1Cl`, the IC50 is 100 µM in the experiment with HepG2, 1.2 µM with Trypanosoma cruzi [1] and 4 µM in the experiment on Trypanosoma cruzi [3]. For the same compound, the inhibition in experiment [5] was determined as 21%.
For `C(=N\Nc1nc(-c2ccc3ccccc3c2)cs1)/c1ccccn1`, in that order: 100 µM, 2.1 µM, 8.3 µM and 3%.
For `C/C(=N\Nc1nc(-c2ccc(Br)cc2)cs1)c1ccccn1`, in that order: 100 µM, 2.1 µM, 2.1 µM and -8%.
In the case of `Cc1ccc(-c2csc(N/N=C/c3ccccn3)n2)cc1`, the IC50 in the experiment on HepG2 is 100 µM; with Trypanosoma cruzi [1] it was 16.8 µM; with Trypanosoma cruzi [3], 3.8 µM. Moreover, the inhibition in experiment [5] is 23%.
For `O=[N+]([O-])c1cccc(-c2csc(N/N=C/c3ccccn3)n2)c1`, the IC50 in the experiment on HepG2 stood at 100 µM; in the experiment with Trypanosoma cruzi [1], 74.2 µM; at Cruzipain it was 1.3 µM; in the experiment on Trypanosoma cruzi [3], 2.5 µM. For the same compound, the inhibition in experiment [5] was determined as 85%.
As for `C/C(=N\NC(N)=S)c1ccccn1`, the IC50 in the experiment with Trypanosoma cruzi [1] amounted to 2.8 µM; with Trypanosoma cruzi [3] it was 4.5 µM. Besides, in experiment [5], the inhibition was found to be 5%.
With `C/C(=N\Nc1nc(-c2ccc(Cl)cc2Cl)cs1)c1ccccn1`, the IC50 in the experiment with HepG2 came out at 100 µM; with Trypanosoma cruzi [1], 1.9 µM; on Cruzipain, 4.8 µM; in the experiment with Trypanosoma cruzi [3], 14.9 µM. In addition, the inhibition in experiment [5] came out at 81%.
In the case of `C/C(=N\Nc1nc(-c2ccc(Cl)c(Cl)c2)cs1)c1ccccn1`, the IC50 in the experiment with HepG2 stood at 100 µM; with Trypanosoma cruzi [1], 3.1 µM; at Cruzipain, 0.4 µM; with Trypanosoma cruzi [3], 5 µM. In addition, the inhibition in experiment [5] was determined as 89%.
Regarding `Clc1ccc(-c2csc(N/N=C/c3ccccn3)n2)cc1`, the values for the IC50 in the experiment with HepG2, with Trypanosoma cruzi [1] and in the experiment with Trypanosoma cruzi [3] were 100 µM, 3.8 µM and 3.8 µM, respectively. In addition, the inhibition in experiment [2] is -1%.
As for `Clc1ccc(-c2csc(N/N=C/c3ccccn3)n2)c(Cl)c1`, the IC50 is 100 µM in the experiment with HepG2, 1.2 µM with Trypanosoma cruzi [1] and 4.8 µM in the experiment on Trypanosoma cruzi [3]. Moreover, the inhibition in experiment [2] came out at 0%.
`C/C(=N\Nc1nc(-c2ccc3ccccc3c2)cs1)c1ccccn1`: the IC50 came out at 100 µM in the experiment on HepG2, 2 µM with Trypanosoma cruzi [1], 0.01 µM on Cruzipain and 4.1 µM in the experiment with Trypanosoma cruzi [3]. In addition, the inhibition in experiment [5] was 94%.
With `COc1ccc(-c2csc(N/N=C/c3ccccn3)n2)cc1`, the half-maximal inhibitory concentration (IC50) was 100 µM in the experiment with HepG2, 4.8 µM with Trypanosoma cruzi [1] and 5.6 µM with Trypanosoma cruzi [3]. In experiment [2], the inhibition was 20%.
As to `COc1ccc(-c2csc(N/N=C(\C)c3ccccn3)n2)cc1`, the IC50 in the experiment on HepG2 turned out to be 100 µM; with Trypanosoma cruzi [1], 2.1 µM; on Cruzipain, 0.04 µM; with Trypanosoma cruzi [3], 14.7 µM. Besides, the inhibition in experiment [5] is 95%.
On to `C/C(=N\Nc1nc(-c2ccc(F)cc2)cs1)c1ccccn1`, for which the IC50 in the experiment on HepG2 turned out to be 91.2 µM; in the experiment on Trypanosoma cruzi [1] it was 3.8 µM; at Cruzipain, 0.3 µM; with Trypanosoma cruzi [3], 2.8 µM. Besides, the inhibition in experiment [5] worked out at 89%.
For the compound `C/C(=N\Nc1nc(-c2ccc(C)cc2)cs1)c1ccccn1`, the IC50 in the experiment with HepG2 stood at 100 µM; in the experiment with Trypanosoma cruzi [1], 1.7 µM; on Cruzipain, 0.4 µM; with Trypanosoma cruzi [3] it was 2.5 µM. The inhibition in experiment [5] worked out at 90%.
For the compound `C/C(=N\Nc1nc(-c2ccc(Br)cc2)c(C)s1)c1ccccn1`, the IC50 with HepG2 turned out to be 85.1 µM; in the experiment on Trypanosoma cruzi [1] it was 2.3 µM; in the experiment on Trypanosoma cruzi [3] it was 2.3 µM. Also, the inhibition in experiment [5] came out at 27%.
Take `C/C(=N\Nc1nc(-c2cccc([N+](=O)[O-])c2)cs1)c1ccccn1`: the values for the IC50 in the experiment with HepG2, in the experiment on Trypanosoma cruzi [1] and in the experiment on Trypanosoma cruzi [3] were 100 µM, 3.9 µM and 2.4 µM, respectively. Moreover, in experiment [2], the inhibition came to 10%.
On to `N/C(S)=N/N=C/c1ccccn1`, for which the IC50 was 17.3 µM in the experiment with Trypanosoma cruzi [1] and 120 µM in the experiment on Trypanosoma cruzi [3]. In experiment [5], the inhibition worked out at 1%.
